According to ChEMBL document CHEMBL1129357, “4-[4-[(2-Hydroxybenzoyl)amino]phenyl]butyric acid as a novel oral delivery agent for recombinant human growth hormone” (1996):

Tests used:
Type in all cases: functional
[1] = tested on: Rattus norvegicus; assay: Ability to promote absorption of recombinant human growth hormone from the gastrointestinal tract in rats by using ELISA assay. (Compound dose 500 mg/kg, rhGH 6 mg/kg by OG administration)
Outline: (§1)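 Male Sprague-Dawley rats, 225-250 g, in groups of six or seven, with free access to water for 24 h beforehand. Ketamine 44 mg/kg plus thorazine 1.5 mg/kg given just before dosing. Aqueous delivery agent, adjusted to pH 7.2-7.8, with rhGH, given by oral gavage or intracolonic instillation. Serum rhGH measured by ELISA; peak concentration in ng/mL reported as mean ± SD.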

[2] = tested on: Rattus norvegicus; assay: Ability to promote absorption of recombinant human growth hormone from the gastrointestinal tract in rats by using ELISA assay. (Compound dose 200 mg/kg, rhGH 6 mg/kg by OG administration); outline: as §1
[3] = tested on: Rattus norvegicus; assay: Ability to promote absorption of recombinant human growth hormone from gastrointestinal tract in rats by using ELISA assay at a of dose 25 mg/kg, rhGH 1 mg/kg by IC administration; outline: as §1
[4] = tested on: Rattus norvegicus; assay: Ability to promote absorption of recombinant human growth hormone from the gastrointestinal tract in rats by using ELISA assay at a of dose 25 mg/kg, rhGH 1 mg/kg by IC administration; outline: as §1
[5] = tested on: Rattus norvegicus; assay: Ability to promote absorption of recombinant human growth hormone from the gastrointestinal tract in rats by using ELISA assay. (Compound dose 400 mg/kg, rhGH 6 mg/kg by OG administration); outline: as §1
[6] = tested on: Rattus norvegicus; assay: Ability to promote absorption of recombinant human growth hormone from the gastrointestinal tract in rats by using ELISA assay. (Compound dose 300 mg/kg, rhGH 6 mg/kg by OG administration); outline: as §1
[7] = tested on: Rattus norvegicus; assay: Ability to promote absorption of recombinant human growth hormone from the gastrointestinal tract in rats by using ELISA assay. (Compound dose 25 mg/kg, rhGH 6 mg/kg by OG administration); settings: in the assay text read “rhGH 1 mg/kg by IC administration” for “rhGH 6 mg/kg by OG administration”; outline: as §1

O=C(O)CCCc1ccc(NC(=O)CC2CCCCC2)cc1
Peak rhGH [1]: 24.2 ng/mL

O=C(O)CCCc1ccc(NC(=O)c2ccc(O)cc2O)cc1
Peak rhGH [2]: 16.9 ng/mL

O=C(O)CCCc1ccc(NC(=O)c2ccccc2C(=O)O)cc1
Peak rhGH [3]: 22.3 ng/mL

O=C(O)CCCc1ccc(NC(=O)c2cccc(Cl)c2)cc1
Peak rhGH [4]: 0 ng/mL

CN(C)c1cccc(C(=O)Nc2ccc(CCCC(=O)O)cc2)c1
Peak rhGH [3]: 50.7 ng/mL

O=C(O)CCCc1ccc(NC(=O)c2ccccc2[N+](=O)[O-])cc1
Peak rhGH [3]: 14.9 ng/mL

CCC(C(=O)Nc1ccc(CCCC(=O)O)cc1)C1CCCCC1 (configuration not stated)
Peak rhGH [5]: 0.5 ng/mL

O=C(CCCc1ccccc1)Nc1ccc(C(=O)O)cc1
Peak rhGH [1]: 11.9 ng/mL

O=C(O)CCCc1ccc(NC(=O)CCCCc2ccccc2)cc1
Peak rhGH [3]: 8.4 ng/mL

Cc1ccccc1C(=O)Nc1ccc(CCCC(=O)O)cc1
Peak rhGH [4]: 9.08 ng/mL

O=C(O)c1ccc(NC(=O)c2ccc(F)cc2)cc1
Peak rhGH [3]: 2.2 ng/mL | Peak rhGH [6]: 1 ng/mL

O=C(O)CCCc1ccc(NCc2ccccc2O)cc1
Peak rhGH [3]: 32.5 ng/mL

O=C(O)CCCc1ccc(NC(=O)CCCc2ccccc2)cc1
Peak rhGH [6]: 17.9 ng/mL

COc1ccc(/C=C/C(=O)Nc2ccc(CCC(=O)O)cc2)cc1
Peak rhGH [3]: 5 ng/mL

O=C(O)CCCc1ccc(NC(=O)Cc2ccccc2O)cc1
Peak rhGH [6]: 0 ng/mL

O=C(O)CCCc1ccc(NC(=O)c2ccc3c(c2)OCO3)cc1
Peak rhGH [3]: 0 ng/mL

COc1ccccc1/C=C/C(=O)Nc1ccc(CCCC(=O)O)cc1
Peak rhGH [7]: 32.9 ng/mL

O=C(O)/C=C/c1ccc(NC(=O)c2ccccc2)cc1
Peak rhGH [5]: 6.5 ng/mL

COc1ccccc1C(=O)Nc1ccc(CCCC(=O)O)cc1
Peak rhGH [3]: 17.8 ng/mL

Cc1ccccc1/C=C/C(=O)Nc1ccc(CCCC(=O)O)cc1
Peak rhGH [4]: 16.4 ng/mL

O=C(CCc1ccccc1)Nc1ccc(C(=O)O)cc1
Peak rhGH [1]: 3.3 ng/mL

O=C(O)CCCc1ccc(NC(=O)/C=C/c2c(F)c(F)c(F)c(F)c2F)cc1
Peak rhGH [5]: 49.7 ng/mL

COc1ccccc1/C=C/C(=O)Nc1ccc(C(=O)O)cc1
Peak rhGH [4]: 30.4 ng/mL

CC1CCC(C(=O)Nc2ccc(CCCC(=O)O)cc2)CC1 (configuration not stated)
Peak rhGH [5]: 41.6 ng/mL

O=C(O)Cc1ccc(NC(=O)Cc2ccccc2)cc1
Peak rhGH [6]: 9 ng/mL

O=C(O)CCCc1ccc(NC(=O)C2CCCCC2)cc1
Peak rhGH [1]: 63.8 ng/mL

CC(C)Cc1ccc(CC(=O)Nc2ccc(CCCC(=O)O)cc2)cc1
Peak rhGH [2]: 7.8 ng/mL

O=C(O)CCCc1ccc(NC(=O)c2cccc([N+](=O)[O-])c2)cc1
Peak rhGH [3]: 33.5 ng/mL

COc1ccc(C(=O)Nc2ccc(CCCC(=O)O)cc2)cc1
Peak rhGH [6]: 0 ng/mL

O=C(O)CCCc1ccc(NC(=O)c2ccccc2OC(F)(F)F)cc1
Peak rhGH [3]: 56.8 ng/mL

O=C(CCCC1CCCCC1)Nc1ccc(C(=O)O)cc1
Peak rhGH [1]: 29.3 ng/mL

CCC(C(=O)Nc1ccc(CCCC(=O)O)cc1)c1ccccc1 (configuration not stated)
Peak rhGH [6]: 5.9 ng/mL

O=C(O)c1ccc(NS(=O)(=O)c2ccccc2)cc1
Peak rhGH [1]: 13.7 ng/mL | Peak rhGH [3]: 0 ng/mL

O=C(O)CCCc1ccc(NC(=O)CCc2ccccc2)cc1
Peak rhGH [6]: 12.8 ng/mL

O=C(O)CCCc1ccc(NC(=O)c2c(O)cccc2O)cc1
Peak rhGH [3]: 20.9 ng/mL
